Results as given in ChEMBL document CHEMBL3758104, “Reinvestigating Old Pharmacophores: Are 4-Aminoquinolines and Tetraoxanes Potential Two-Stage Antimalarials?” (J Med Chem, 2016).
The source made the active and inactive calls. The calls are words filed in the database; no cut-off is given here.

How the values were obtained:
Plasmodium berghei [1] = experiment: Antimalarial activity against Plasmodium berghei ANKA infected in po dosed C57Bl6 mouse administered on day 3 to 5 by Thompson test; assay type: functional
In short: (§1)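 Modified Thompson test: C57Bl6 female mice inoculated intraperitoneally on day 0 with 1×10^6 P. berghei ANKA-infected erythrocytes; compound suspended in 0.5% hydroxyethylcellulose–0.1% Tween 80, given orally once daily on days 3, 4 and 5 post infection. Parasitemia by Giemsa-stained thin tail-blood smears on days 0, 3, 6, 10, 13, 17, 20, 24, 27, 31. Cure = survival without parasitemia to day 31.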

Plasmodium falciparum [2] = experiment: Antimalarial activity against chloroquine-susceptible Plasmodium falciparum D6 after 48 hrs by [3H]hypoxanthine incorporation assay; assay type: functional, organism-based
In short: (§2)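 P. falciparum D6 (Sierra I/UNC clone), W2 (Indochina I clone), TM91C235 (South-East Asian clone) cultured with compound; growth inhibition by [3H]hypoxanthine incorporation (modified Desjardins/Milhous method). Chloroquine, mefloquine, artemisinin as positive controls. IC50 in nM; technical triplicates, curve fits R2 0.96–1.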

[3] = Selectivity index, ratio of IC50 for human HepG2 cells to IC50 for chloroquine susceptible Plasmodium falciparum D6; assay type: toxicity, cell-based; settings: read-out: Ratio IC50
Plasmodium falciparum [4] = experiment: Antimalarial activity against mutidrug resistant Plasmodium falciparum TM91C235 after 48 hrs by [3H]hypoxanthine incorporation assay; assay type: functional, organism-based; in short: as §2
Plasmodium berghei [5] = experiment: Antimalarial activity against Plasmodium berghei ANKA infected in C57Bl6 mouse assessed as reduction of parasitemia at 160 mg/kg/day, po administered for day 3 to 5 measured on day 6 by Thompson test; assay type: functional, organism-based; in short: as §1
Plasmodium berghei [6] = experiment: Antimalarial activity against Plasmodium berghei ANKA infected in C57Bl6 mouse at 80 mg/kg/day, po measured on day 3 to 5 by Thompson test; assay type: functional
HepG2 = experiment: Cytotoxicity against human HepG2 cells after 48 hrs by MTT assay; assay type: cell-based; settings: HepG2, 48 h
Plasmodium berghei [7] = experiment: Antimalarial activity against Plasmodium berghei ANKA infected in C57Bl6 mouse assessed as reduction of parasitemia at 160 mg/kg/day, po administered for day 3 to 5 measured after 10 to 14 days by Thompson test; assay type: functional, organism-based; in short: as §1
Plasmodium falciparum [8] = experiment: Antimalarial activity against chloroquine-resistant Plasmodium falciparum W2 after 48 hrs by [3H]hypoxanthine incorporation assay; assay type: functional, organism-based; in short: as §2
Mus musculus = experiment: Toxicity in Plasmodium berghei ANKA infected C57Bl6 mouse at 160 mg/kg/day, po administered for 3 days measured 2 times a day for 31 days; assay type: organism-based; settings: in vivo, 744 h
[9] = Half life in human liver microsomes at 1 uM by LC-MS/MS analysis; assay type: ADME
[10] = Half life in mouse liver microsomes at 1 uM by LC-MS/MS analysis; assay type: ADME
RAW264.7 = experiment: Cytotoxicity against mouse RAW264.7 cells; assay type: cell-based
Plasmodium berghei [11] = experiment: Antimalarial activity against Plasmodium berghei ANKA infected in C57Bl6 mouse at 160 mg/kg/day, po measured on day 3 to 5 by Thompson test; assay type: functional
Plasmodium berghei [12] = experiment: Antimalarial activity against sporozoite stage of Plasmodium berghei infected in human Huh7 cells assessed as inhibition of parasite infection pre-incubated for 24 hrs followed by parasite infection measured after 48 hrs by bioluminescence assay; assay type: functional, organism-based; settings: Huh-7
Plasmodium berghei [13] = experiment: Antimalarial activity against sporozoite stage of Plasmodium berghei infected in human Huh7 cells assessed as remaining parasite infection at 5 uM pre-incubated for 24 hrs followed by parasite infection measured after 48 hrs by bioluminescence assay; settings: Huh-7
Plasmodium berghei [14] = experiment: Antimalarial activity against sporozoite stage of Plasmodium […] infected in human HepG2 cells; assay type: functional, organism-based
[15] = Inhibition of beta hematin formation measured as hemin equivalent after 18 hrs; assay type: physicochemical
In short: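 Hemin (16 mM in DMSO) mixed with compound at 0.125–5 mol equiv to hemin, plus water and 8 M acetate buffer pH 5.2, 25% DMSO final. Incubated 18 h at 37 °C. Pellet washed with DMSO, dissolved in 0.1 M NaOH, absorbance read at 405 nm (corrected at 670 nm) against a hemin calibration.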

Plasmodium berghei [16] = experiment: Antimalarial activity against Plasmodium berghei ANKA infected in C57Bl6 mouse assessed as increase in cure rate at 80 mg/kg/day, po administered for day 3 to 5 by Thompson test; assay type: functional, organism-based; in short: as §1

SMILES	IC50 (Plasmodium falciparum [2])	selectivity ratio [3]	IC50 (Plasmodium falciparum [4])	IC50 (HepG2)	IC50 (Plasmodium falciparum [8])	also measured
CC(CNc1ccnc2cc(Cl)ccc12)NCCC12CC3CC(CC(C3)C1)C2 (stereo unspecified)	6 nM	4190	7 nM	25100 nM	7 nM	MAC (Plasmodium berghei [1]): 80 mg/kg/day; Activity (Plasmodium berghei [5]): Active; MST (Plasmodium berghei [6]): 15.3 days; Activity (Plasmodium berghei [7]): inactive; Activity (Mus musculus): Non-toxic; half-life at 1 µM [9]: 27 min; half-life at 1 µM [10]: 60 min
CC(NCCCNc1ccnc2cc(Cl)ccc12)C12CC3CC(CC(C3)C1)C2 (stereo unspecified)	4 nM	790	15 nM	–	22 nM	IC50 (RAW264.7): 3160 nM; half-life at 1 µM [9]: 16 min; half-life at 1 µM [10]: 11 min
CC(CCCNc1ccnc2cc(Cl)ccc12)NCCC12CC3CC(CC(C3)C1)C2 (stereo unspecified)	9 nM	289	47 nM	2600 nM	81 nM	–
Fc1ccc2c(CNCCCNc3ccnc4cc(Cl)ccc34)csc2c1	–	–	–	–	–	Activity (Mus musculus): Non-toxic; MST (Plasmodium berghei [11]): 26.4 days
Fc1ccc2scc(CNCCCCNc3ccnc4cc(Cl)ccc34)c2c1	–	–	–	–	–	MST (Plasmodium berghei [6]): 30.2 days; Activity (Mus musculus): Non-toxic; MST (Plasmodium berghei [11]): 30 days
CC(CCNCC12CC3CC(CC(C3)C1)C2)Nc1nc2cc(Cl)ccc2cc1F (stereo unspecified)	–	–	–	–	–	IC50 (Plasmodium berghei [12]): 1000 nM; % infection at 5 µM (Plasmodium berghei [13]): 2%
O=C1C(O)=C([C@H]2CC[C@H](c3ccc(Cl)cc3)CC2)C(=O)c2ccccc21 [ATOVAQUONE]	–	–	–	–	–	IC50 (Plasmodium berghei [14]): 22 nM
C[C@@H]1CC[C@H]2[C@@H](C)C(=O)O[C@@H]3O[C@@]4(C)CC[C@@H]1[C@]32OO4 [ARTEMISININ]	9 nM	–	13 nM	–	7 nM	IC50 (Plasmodium berghei [14]): 12000 nM
CC(CCNCCC12CC3CC(CC(C3)C1)C2)Nc1ccnc2cc(Cl)ccc12 (stereo unspecified)	13 nM	1870	13 nM	24300 nM	13 nM	IC50 (Plasmodium berghei [12]): 2500 nM; half-life at 1 µM [9]: 60 min; half-life at 1 µM [10]: 60 min; % infection at 5 µM (Plasmodium berghei [13]): 8%
CCN(CC)CCCNc1c(F)cnc2cc(Cl)ccc12	–	–	–	–	–	Activity (Mus musculus): Non-toxic; MST (Plasmodium berghei [11]): 14.6 days
CC(CCNCC12CC3CC(CC(C3)C1)C2)Nc1ccnc2ccccc12 (stereo unspecified)	17 nM	136	135 nM	2320 nM	185 nM	MST (Plasmodium berghei [6]): 15.2 days; IC50 [15]: 1.22 equiv; Activity (Mus musculus): Non-toxic; half-life at 1 µM [9]: 60 min; half-life at 1 µM [10]: 60 min; Activity (Plasmodium berghei [16]): inactive
C[C@H]1[C@H](N2CCS(=O)(=O)CC2)O[C@@H]2O[C@@]3(C)CC[C@H]4[C@H](C)CC[C@@H]1[C@@]24OO3 [ARTEMIFONE]	–	–	–	–	–	IC50 (Plasmodium berghei [14]): 40 nM
CC(CCNCCC12CC3CC(CC(C3)C1)C2)Nc1c(F)cnc2cc(Cl)ccc12 (stereo unspecified)	143 nM	22	171 nM	3210 nM	203 nM	IC50 (Plasmodium berghei [12]): 1000 nM; % infection at 5 µM (Plasmodium berghei [13]): 3%
CC(CCCNCC12CC3CC(CC(C3)C1)C2)Nc1ccnc2cc(Cl)ccc12 (stereo unspecified)	21 nM	1160	23 nM	24300 nM	22 nM	half-life at 1 µM [9]: 49 min; half-life at 1 µM [10]: 57 min
CC(CCNCCC12CC3CC(CC(C3)C1)C2)Nc1ccnc2ccccc12 (stereo unspecified)	7 nM	227	102 nM	1590 nM	126 nM	–
O[C@@H](c1cc(C(F)(F)F)nc2c(C(F)(F)F)cccc12)[C@H]1CCCCN1 [(S,R)-MEFLOQUINE]	–	–	–	–	5 nM	–
CC(CCNCC12CC3CC(CC(C3)C1)C2)Nc1c(F)cnc2ccccc12 (stereo unspecified)	60 nM	3	259 nM	–	157 nM	MST (Plasmodium berghei [6]): 12.8 days; IC50 [15]: 0.61 equiv; Activity (Mus musculus): Non-toxic; Activity (Plasmodium berghei [16]): inactive
CC(CCCNCC12CC3CC(CC(C3)C1)C2)Nc1c(F)cnc2cc(Cl)ccc12 (stereo unspecified)	198 nM	18	342 nM	3550 nM	488 nM	–
CCN(CC)CCCC(C)Nc1nc2cc(Cl)ccc2cc1F (stereo unspecified)	–	–	–	–	–	IC50 (Plasmodium berghei [12]): 1000 nM; IC50 [15]: 2.43 equiv; % infection at 5 µM (Plasmodium berghei [13]): 40%
CC(CCCNCCC12CC3CC(CC(C3)C1)C2)Nc1ccnc2ccccc12 (stereo unspecified)	12 nM	133	286 nM	1590 nM	393 nM	–
CCN(CC)CCCC(C)Nc1c(F)cnc2cc(Cl)ccc12 (stereo unspecified)	–	–	–	–	–	IC50 (Plasmodium berghei [12]): 1000 nM; IC50 [15]: 1.07 equiv; Activity (Mus musculus): Non-toxic; MST (Plasmodium berghei [11]): 16.8 days; % infection at 5 µM (Plasmodium berghei [13]): 35%
CCN(CC)CCCC(C)Nc1ccnc2cc(Cl)ccc12 (stereo unspecified) [CHLOROQUINE]	–	–	–	–	–	MST (Plasmodium berghei [6]): 25.6 days; IC50 (Plasmodium berghei [14]): 9000 nM; MST (Plasmodium berghei [11]): >31 days
CC(NCCCCNc1ccnc2cc(Cl)ccc12)C12CC3CC(CC(C3)C1)C2 (stereo unspecified)	7 nM	441	19 nM	3090 nM	25 nM	–
COC(=O)CCC(C)[C@H]1CC[C@H]2[C@@H]3[C@H](OC(C)=O)C[C@@H]4CC5(CC[C@]4(C)[C@H]3C[C@H](OC(C)=O)[C@]12C)OOC1(CCCCC1)OO5 (stereo partly specified)	–	–	–	–	–	IC50 (Plasmodium berghei [12]): < 1000 nM; % infection at 5 µM (Plasmodium berghei [13]): 31%
CC(CCCNc1ccnc2cc(Cl)ccc12)NCC12CC3CC(CC(C3)C1)C2 (stereo unspecified)	51 nM	32	165 nM	1610 nM	282 nM	–
CC(CCNCCC12CC3CC(CC(C3)C1)C2)Nc1c(F)cnc2ccccc12 (stereo unspecified)	154 nM	3	546 nM	–	394 nM	–
CC(CCCNCCC12CC3CC(CC(C3)C1)C2)Nc1c(F)cnc2cc(Cl)ccc12 (stereo unspecified)	288 nM	9	590 nM	2610 nM	547 nM	–
CCN(CC)CCCNc1nc2cc(Cl)ccc2cc1F	–	–	–	–	–	Activity (Mus musculus): Non-toxic; MST (Plasmodium berghei [11]): 20.2 days
